# Test results published in ChEMBL document CHEMBL4765235, “Discovery of N-[Bis(4-methoxyphenyl)methyl]-4-hydroxy-2-(pyridazin-3-yl)pyrimidine-5-carboxamide (MK-8617), an Orally Active Pan-Inhibitor of Hypoxia-Inducible Factor Prolyl Hydroxylase 1-3 (HIF PHD1-3) for the Treatment of Anemia” (J Med Chem, 2016).
# Active and inactive are the calls of the source. The calls are words filed in the database; no cut-off is given here.
# Experiments:
# Rattus norvegicus = species: Rattus norvegicus; conditions: Sprague-Dawley, dose 5-15 mg/kg
# [1] = Volume of distribution at steady state in rat at 2 mg/kg, po or 1 mg/kg, iv; type: ADME, organism-based; conditions: in vivo, read-out: Vdss
# [2] = In vivo inhibition of HIF-PHD2 in C57BL/6 mouse assessed as serum erythropoietin level at 5 mg/kg, iv measured after 4 hrs; type: functional
# In short: (§1)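 Mouse pharmacodynamic EPO assay (MoPED). Compound dosed iv; serum EPO measured 4 hr after dosing and reported in pg/mL. Minimum effective dose is the lowest dose giving EPO elevation.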
# [3] = Toxicity in Sprague-Dawley rat assessed as change in hemoglobin levels at 1.5 mg/kg, po QD administered for 4 weeks and measured post last dose; type: organism-based; conditions: in vivo, 672 h
# [4] = In vivo inhibition of HIF-PHD2 in C57BL/6 mouse assessed as serum erythropoietin level at 1.5 mg/kg, iv measured after 4 hrs; type: functional
# In short: as §1
# [5] = Oral bioavailability in rhesus monkey at 1 mg/kg; type: ADME, organism-based, Macaca mulatta; conditions: in vivo
# In short: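 Dog and rhesus monkey dosed 1 mg/kg po and 0.5 mg/kg iv. The iv vehicle was PEG200:12%HPCD:water (30:12:58 v/v/v); the po vehicle was Imwitor:Tween (1:1 w/w). Clearance was measured in plasma. Protein binding was measured in 100% serum.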
# Cytochrome P450 2D6 = Cytochrome P450 2D6 (Homo sapiens, UniProt P10635); assay: Inhibition of CYP2D6 (unknown origin); type: ADME
# Sequence of Cytochrome P450 2D6 (P10635 whole entry): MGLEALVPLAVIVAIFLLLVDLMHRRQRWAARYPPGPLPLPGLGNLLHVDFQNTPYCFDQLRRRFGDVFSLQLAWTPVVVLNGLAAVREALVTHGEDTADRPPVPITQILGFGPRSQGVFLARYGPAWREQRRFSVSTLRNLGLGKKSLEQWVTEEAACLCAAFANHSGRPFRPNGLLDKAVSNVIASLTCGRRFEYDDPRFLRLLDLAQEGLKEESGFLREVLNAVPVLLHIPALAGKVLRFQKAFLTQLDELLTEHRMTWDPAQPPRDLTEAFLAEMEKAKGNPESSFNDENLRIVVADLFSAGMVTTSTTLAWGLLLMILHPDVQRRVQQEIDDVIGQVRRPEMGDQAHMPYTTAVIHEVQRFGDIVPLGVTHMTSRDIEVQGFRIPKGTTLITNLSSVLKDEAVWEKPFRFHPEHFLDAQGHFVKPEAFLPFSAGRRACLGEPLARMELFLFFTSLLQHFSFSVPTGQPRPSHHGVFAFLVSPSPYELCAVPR
smiles,measurement,setting,value
COc1ccc(C(NC(=O)c2cnc(-c3cccnn3)nc2O)c2ccc(OC)cc2)cc1,inhibition,Rattus norvegicus,Active
same,Vd,[1],0.16 L/kg
same,Activity,[2],6200 pg/mL
same,Activity,[3],1 g/dL
same,Activity,[4],360 pg/mL
same,bioavailability,[5],52%
same,IC50,Cytochrome P450 2D6,> 60 µM
